# Screening results (PubChem BioAssay)
# Shown are actives, neighbours in structure and some others; about 2.6% of the full set was active somewhere.
# Ecoli rRNA inh = inhibitors of bacterial rRNA selective over humanized ribosomes; E. coli WT GFP vs humanized-ribosome RFP mutants, fluorescence, 24 h; active compounds read low; DMSO median 0, no signal -100; GFP signal change (wild-type ribosome), % (concentration not given with the values); 350,000 compounds, 1.6% hits;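 active = significant combined selectivity score with lowered wild-type GFP, culture density cut under 30%, mutant RFP and density less affected; inactive = any of these conditions unmet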
# Vif imaging = inhibitors of HIV Vif; inhibition, % at 7.49 µM; HEK293T cells, Vif self-association by quenched fluorescence, imaging, 24 h; 340,000 compounds, 0.35% hits; in the data active = inhibition above about 50%, passing the limit was not always enough; inconclusive = no clear call, values can overlap the other calls; inactive = below about 31%
# S100A4 inh HTS = inhibitors of human S100A4 binding to myosin IIA peptide; P26447; S100A4/TAMRA-MyoIIA peptide fluorescence polarization; inhibition, % at 10.7 µM; 360,000 compounds, 0.14% hits; AID 652163;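 active = mean inhibition of at least 70% across replicates, with every replicate also reaching that level; inconclusive = mean inhibition reaches 70% but some replicates fall short; inactive = mean inhibition below 70%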
# Target sequence (P26447 whole entry, looked up): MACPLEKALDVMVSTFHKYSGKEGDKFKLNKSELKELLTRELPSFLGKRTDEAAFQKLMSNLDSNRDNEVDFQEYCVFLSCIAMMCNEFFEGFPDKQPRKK
#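 Material: human S100A4 monomer with TAMRA-labelled myosin IIA peptide; buffer or medium: HEPES pH 7.2 with CaCl2, KCl, NaCl, DTT, Triton; compound dosing: one concentration per compound; schedule: 5 min incubation before reading; benchmarks: neutral control DMSO, positive control TFP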
# FN deposition inh = fibronectin deposition inhibition | AH1F fibroblasts, Alexa488-fibronectin deposition fluorescence, overnight | inhibition, % at 12.6 µM | 350,000 compounds, 0.086% hits;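 active = mean inhibition across replicates of 30% or more, regardless of how many single replicates reach that level; inconclusive = mean under 30% yet at least half of replicates reach 30%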;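 also: positive control wells lacked labelled fibronectin entirely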
#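 Material: AH1F fibroblast monolayer depositing Alexa488-labelled fibronectin into matrix | Input: 10000 AH1F cells/well | Medium: DMEM plus 2% serum, read in PBS | Reagent: Alexa488-fibronectin, 24 nM final in well | Compound dosing: One dose per compound, pinned | Schedule: 1 h adhesion, overnight exposure | Measured by: Fluorescence at 485 nm excitation, 525 nm emission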
# HIV Env fusion = blocks HIV Env-driven cell-cell fusion. inhibition, % at 12.3 µM. 360,000 compounds, 1.1% hits. AID 651610. HeLa-JRFL Env/CEM21 cell fusion, luciferase;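 active = mean replicate inhibition score of at least 50 and every replicate individually at or above 50; inconclusive = only one of the two criteria met; inactive = mean below 50 and not all replicates reaching 50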;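 also: 0% = plate neutral controls and 100% = maraviroc near 300 nM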
# miR-122 sensor = miR-122 inhibition in Huh7 cells; activation (reporter increase), % at 12.5 µM; AID 602342; 340,000 compounds, 0.3% hits; Huh7 miR-122 Renilla luciferase sensor, 48 h; neutral wells = 0, positive control = 100;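 active = mean replicate activation score at least 90 and every replicate individually at or above 90; inconclusive = only one of the two criteria met; inactive = neither criterion met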;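 also: higher luciferase means less miR-122 activity so hits act as miR-122 inhibitors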
# * = called active by the depositor; i = inactive; u = inconclusive; x = no result shown; [ ] = remark or other dose.
SMILES,Ecoli rRNA inh,Vif imaging,S100A4 inh HTS,FN deposition inh,HIV Env fusion,miR-122 sensor
N#Cc1cccc(-c2ccc3c(c2)[C@@H]2[C@@H](CCN2C(=O)c2ccncc2)[C@@H](CO)N3)c1,19,x,98*,20,x,19[16.7 µM]
C[C@@H]1CN([C@H](C)CO)C(=O)Cc2cc(NC(=O)Nc3ccccc3)ccc2O[C@@H]1CN(C)Cc1ccc(C(=O)Nc2ccccc2N)cc1,3,x,x,x,x,x
Cc1cccn2c(=O)nc(SCC(=O)Nc3cccc4ccccc34)nc12,1,-5,-2,0,88*,x
COC(=O)N/N=C(\CCC(=O)O)c1cccs1,11,5,0,-3,8,-7
COC(=O)C(CC#Cc1ccc2c(c1)[C@]1(C(=O)N2)[C@H](c2ccccc2OCCO)N2[C@H](c3ccccc3)[C@H](c3ccccc3)OC(=O)[C@H]2[C@@H]1C(=O)N1CCN(c2ncccn2)CC1)C(=O)OC,x,x,6,x,-86[16.7 µM],x
Fc1ccccc1Cn1cc(C(=S)N2CCOCC2)c2ccccc21,-20,-5,-3,1,6,247*
CC(C)CC#Cc1ccc2c(c1)O[C@@H](CN(C)C(=O)Cc1ccccn1)[C@H](C)CN([C@H](C)CO)S2(=O)=O,-3,x,-7,7,-10[16.7 µM],-10[16.7 µM]
O=C(N/N=C/c1cccs1)c1cc(-c2ccncc2)nc2ccccc12,x,117*,x,-4,x,24
O=C(Nc1cccc(C(=O)O)c1)/C(=C/c1ccc([N+](=O)[O-])cc1)NC(=O)c1ccccc1,6,6,9,5,-1,x
O=[N+]([O-])c1ccc(N/N=C/c2c[nH]c3ccccc23)c(S(=O)(=O)Nc2ccc(Cl)cc2)c1,x,i,x,x,13,162*
Cc1ccc(S(=O)(=O)N(C)C[C@@H]2Oc3c(NC(=O)Nc4ccc5c(c4)OCO5)cccc3C(=O)N([C@H](C)CO)C[C@@H]2C)cc1,-5,x,4,x,-13[16.7 µM],5[16.7 µM]
CCN(CCn1cccn1)C(=O)CC1C(=O)NCCN1CCc1ccccc1 (stereo not given),8,x,-2,-11,88*,-11
S=C(c1c[nH]c2ccccc12)N1CCCC1,1,1,-1,4,-6,1
CCOC(=O)c1oc2cccc(O)c2c1CN(Cc1ccccc1)C(C)=O,x,-10,x,2,60*,4
C[C@@H]1CN([C@@H](C)CO)S(=O)(=O)c2ccc(C#CC(C)(C)O)cc2O[C@@H]1CN(C)C(=O)C1CC1,3,x,x,x,-6[16.7 µM],7[16.7 µM]
O=C(NCc1ccc(Cl)cc1)c1n[nH]c([N+](=O)[O-])c1Cl,-15*,3,-1,-14,18,x
C[C@@H]1CN([C@@H](C)CO)C(=O)c2cc(NC(=O)NC3CCCCC3)ccc2O[C@@H](C)CCCCO[C@@H]1CN(C)C(=O)Cc1ccccc1,-1,x,x,x,62*[16.7 µM],-2[16.7 µM]
C/C(=N\NC(=O)c1ccc(O)cc1)c1cccc(NC(=O)c2ccc(Cl)cc2)c1,-35*,0,4,6,-16,-2
O=C(CCc1ccc(S(=O)(=O)NC2CCCCC2)cc1)N(Cc1ccccc1)Cc1ccccc1,x,x,x,x,x,99*
COc1ccc2c3c([nH]c2c1)[C@@H](CO)N(C(=O)C1CCC1)CC31CCN(C(=O)c2ccncc2)CC1,1,x,21,x,x,x
CC1CC(=O)N(c2ccc(NCCc3ccc(O)cc3)c([N+](=O)[O-])c2)C1=O (stereo not given),-22*,-2,-2,-5,3,-9
CNc1snc(C)c1C(=O)OCC(=O)c1ccc(Cl)cc1,3,-8,0,x,x,x
NS(=O)(=O)c1ccc(NC(=O)CCCC(=O)O)cc1,7,0,-3,2,-4,x
O=C(CSc1nnc(Cc2ccccc2)n1Cc1ccco1)NC12CC3CC(CC(C3)C1)C2,x,-5,x,x,58*,10
CCNC(=S)N/N=C/c1sc(N2CCCCC2)nc1-c1cccs1,x,69*,x,11,-30,x
SMILES,Ecoli rRNA inh,Vif imaging,S100A4 inh HTS,FN deposition inh,HIV Env fusion,miR-122 sensor
COc1ccc(CNC(=O)N(C)C[C@@H]2OCc3ccccc3-c3c(n(C)c4ccccc34)C(=O)N([C@H](C)CO)C[C@H]2C)cc1,1,x,-7,-7,7[16.7 µM],x
C[C@H](CO)N1C[C@H](C)[C@@H](CN(C)Cc2ccc3c(c2)OCO3)Oc2c(NC(=O)CCC(F)(F)F)cccc2C1=O,-13,x,x,x,x,x
CN(C)CCCC1Sc2ccccc2Sc2ccccc21 (stereo not given),-46*,-4,-1,-8,18,x
O=C(C[C@@H]1CC[C@H](NC(=O)C2CC2)[C@H](CO)O1)NCc1ccncc1,0,x,-1,2,-6[16.7 µM],x
Cc1cc(-c2ccc(C(C)C)c(S(=O)(=O)NCc3ccco3)c2)on1,-10,3,26,-12,-7,168*
C[C@@H]1CN([C@@H](C)CO)C(=O)c2cc(NS(C)(=O)=O)ccc2O[C@@H](C)CCCCO[C@@H]1CN(C)S(=O)(=O)c1ccccc1,-3,x,38,x,-3[16.7 µM],8[16.7 µM]
CN1CCN(C(=O)C[C@@H]2CC[C@H]3[C@H](COc4ccc(NC(=O)C5CCC5)cc4C(=O)N3C)O2)CC1,0,x,5,-5,x,x
CCOC(=O)[C@@H]1[C@H]2COc3ccc(Br)cc3[C@@H]2N2C(=O)N(c3ccccc3)C(=O)[C@@]12C,-16,-1,1,5,87*,x
C[C@@H]1CN([C@@H](C)CO)C(=O)CCCn2nncc2CO[C@H]1CN(C)C(=O)NC1CCCC1,2,x,x,1,x,x
O=C(CSc1nc2ccccc2s1)Nc1ccc2c(c1)OCO2,-28*,-2,1,x,-11,x
COC(=O)c1cc(OC)c(OC)cc1NC(=S)Nc1cccc(Cl)c1,x,x,x,x,x,3
Cc1ccc(S(=O)(=O)N2CCCCCC2)cc1C(=O)NCc1ccccn1,1,0,3,1,2,x
CC(C)(C#N)Cc1cc(CC(C)(C)C#N)cc(C(C)(C)C)c1,-1,7,2,0,33,0
CCOc1ccc(C(C)=O)cc1COC(=O)c1ccccc1C(=O)N(C)Cc1ccccc1,-25,-3,6,-3,98*,41
Cc1cc(=O)oc2cc(NS(=O)(=O)c3ccccc3)ccc12,-4,1,14,6,-11,-1
COc1cc(NC(=S)Nc2ncccc2C)cc(OC)c1OC,-21*,-1,2,2,-11,-2
N#C/C(=C\c1ccc(Cl)cc1)c1nc(-c2ccco2)cs1,23,2,4,0,2,x
CCC(=O)N1[C@@H]2CN(C(=O)CC(F)(F)F)c3ccccc3[C@@H]2[C@@H]1CO,3,x,13,x,x,-8[16.7 µM]
CSc1nsc(NC(=O)OCc2ccc(Cl)cc2)n1,-40,-1,5,-3,-5,0
